# Results reported in ChEMBL document CHEMBL1122794, “[(Arylcarbonyl)oxy]propanolamines. 1. Novel beta-blockers with ultrashort duration of action” (J Med Chem, 1984).
# Assays:
# Canis familiaris [1] = species: Canis familiaris; assay: Percent inhibition of isoproterenol induced tachycardia at a dose of 1.3 microg (3-h infusion period); assay type: functional, Canis lupus familiaris
# [2] = T1/2 in canine blood; assay type: ADME, […], Canis lupus familiaris; conditions: dog
# Method in brief: (§1)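 1 mL of solution containing 50 µg of compound was added to 1 mL of dog or human whole blood, or to 1 mL of 33% (w/v) canine liver homogenate. They were assayed by HPLC on a phenyl column with 60% acetonitrile/40% 0.05 M sodium phosphate (pH 6.6) and UV detection. Half-life was read graphically from concentration versus time.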
# [3] = Selectivity determined by expression 10[pA2(atria) - pA2 (trachea)] in guinea pig; assay type: functional, Cavia porcellus
# Canis familiaris [4] = species: Canis familiaris; assay: Time taken for 80% recovery at a dose of 182 microg (3-h infusion period); assay type: functional, organism-based; conditions: Canis lupus familiaris
# Adrenergic receptor beta [5] = target: T1, Adrenergic receptor beta (Homo sapiens, UniProt P08588+P07550+P13945); assay: In vitro blocking of beta adrenergic receptor in guinea pig trachea; assay type: tissue-based, Cavia porcellus; conditions: target entry is the homologue from another species
# Adrenergic receptor beta [6] = target: T1, Adrenergic receptor beta; assay: In Vitro inhibition of the beta adrenergic receptor in guinea pig atria; assay type: tissue-based, Cavia porcellus; conditions: target entry is the homologue from another species
# Canis familiaris [7] = species: Canis familiaris; assay: Percent inhibition of isoproterenol induced tachycardia at a dose of 182 microg (3-h infusion period); assay type: functional, Canis lupus familiaris
# Canis familiaris [8] = species: Canis familiaris; assay: Percent inhibition of isoproterenol induced tachycardia at a dose of 100 microg (3-h infusion period); assay type: functional, Canis lupus familiaris
# [9] = Stability at pH 7.4 and 37 degree Celsius (after 18 h); assay type: physicochemical; conditions: buffer
# Method in brief: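 Chemical stability was tested in pH 7.4 buffer at 37 °C. The percentage of parent compound remaining after 18 h of incubation was recorded.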
# Canis familiaris [10] = species: Canis familiaris; assay: Time taken for 80% recovery at a dose of 100 microg (3-h infusion period); assay type: functional, organism-based; conditions: Canis lupus familiaris
# Canis familiaris [11] = species: Canis familiaris; assay: Time taken for 80% recovery at a dose of 70 microg (3-h infusion period); assay type: functional, organism-based; conditions: Canis lupus familiaris
# Method in brief: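 After the infusion ended, the time to 80% recovery of the blockade was recorded as duration of action. The listed dose is the average amount infused per minute over the 3-h period, in µg/(kg min).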
# [12] = t1/2 in canine liver; assay type: ADME, Canis lupus familiaris; conditions: dog
# [13] = Time in which 1/2 of the initial amount disappeared in human blood.; assay type: ADME, organism-based; method in brief: as §1
# Canis familiaris [14] = species: Canis familiaris; assay: Percent inhibition of isoproterenol induced tachycardia at a dose of 70 microg (3-h infusion period); assay type: functional, Canis lupus familiaris
# [15] = Time in which 1/2 of the initial amount disappeared in canine liver (44); assay type: ADME, […], Canis lupus familiaris; conditions: dog; method in brief: as §1
# [16] = target: Beta-2 adrenergic receptor (Cavia porcellus) (UniProt Q8K4Z4); assay: In Vitro evaluation for […] selectivity in guinea pig
# Method in brief: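 Selectivity index calculated as 10^[pA2(atria) − pA2(trachea)] from pA2 values measured in isolated guinea pig atria and trachea. A minus sign denotes β2 selectivity.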
# [17] = Time in which 1/2 of the initial amount disappeared in canine blood; assay type: ADME, […], Canis lupus familiaris; conditions: dog; method in brief: as §1
# [18] = Time in which 1/2 of the initial amount disappeared in canine liver; assay type: ADME, […], Canis lupus familiaris; conditions: dog; method in brief: as §1
# Canis familiaris [19] = species: Canis familiaris; assay: Percent inhibition of isoproterenol induced tachycardia at a dose of 10 microg (3-h infusion period); assay type: functional, Canis lupus familiaris
# Canis familiaris [20] = species: Canis familiaris; assay: Time taken for 80% recovery at a dose of 10 microg (3-h infusion period); assay type: functional, organism-based; conditions: Canis lupus familiaris
# Canis familiaris [21] = species: Canis familiaris; assay: Time taken for 80% recovery at a dose of 36 microg (3-h infusion period); assay type: functional, organism-based; conditions: Canis lupus familiaris
# Canis familiaris [22] = species: Canis familiaris; assay: Percent inhibition of isoproterenol induced tachycardia at a dose of 36 microg (3-h infusion period); assay type: functional, Canis lupus familiaris
# Canis familiaris [23] = species: Canis familiaris; assay: Percent inhibition of isoproterenol induced tachycardia at a dose of 27 microg (3-h infusion period); assay type: functional, Canis lupus familiaris
# Canis familiaris [24] = species: Canis familiaris; assay: Time taken for 80% recovery at a dose of 27 microg (3-h infusion period); assay type: functional, organism-based; conditions: Canis lupus familiaris
# Canis familiaris [25] = species: Canis familiaris; assay: Percent inhibition of isoproterenol induced tachycardia at a dose of 15 microg (3-h infusion period); assay type: functional, Canis lupus familiaris
# Canis familiaris [26] = species: Canis familiaris; assay: Time taken for 80% recovery at a dose of 15 microg (3-h infusion period); assay type: functional, organism-based; conditions: Canis lupus familiaris
# Canis familiaris [27] = species: Canis familiaris; assay: Percent inhibition of isoproterenol induced tachycardia at a dose of 1 microg (3-h infusion period); assay type: functional, Canis lupus familiaris
# Canis familiaris [28] = species: Canis familiaris; assay: Time taken for 80% recovery at a dose of 1 microg (3-h infusion period); assay type: functional, organism-based; conditions: Canis lupus familiaris
# Chain of Beta-2 adrenergic receptor (Cavia porcellus) (Q8K4Z4 whole entry, looked up): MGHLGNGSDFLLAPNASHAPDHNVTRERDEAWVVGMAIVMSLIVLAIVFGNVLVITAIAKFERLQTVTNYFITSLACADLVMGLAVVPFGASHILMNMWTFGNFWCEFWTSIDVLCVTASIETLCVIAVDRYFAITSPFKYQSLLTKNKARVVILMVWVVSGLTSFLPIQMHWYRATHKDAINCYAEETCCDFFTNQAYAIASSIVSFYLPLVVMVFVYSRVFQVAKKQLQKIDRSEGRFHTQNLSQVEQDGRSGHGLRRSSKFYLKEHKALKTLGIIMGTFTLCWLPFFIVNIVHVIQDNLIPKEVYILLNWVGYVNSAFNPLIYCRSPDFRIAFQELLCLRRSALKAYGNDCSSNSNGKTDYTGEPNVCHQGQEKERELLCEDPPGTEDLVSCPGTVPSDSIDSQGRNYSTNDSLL
SMILES,half-life [2] [min],Selectivity [3],pA2 (Adrenergic receptor beta [5]),pA2 (Adrenergic receptor beta [6]),half-life [12] [min],other results
CC(C)NCC(O)COc1cccc2ccccc12 (configuration not stated) [PROPRANOLOL],> 180,,,,,Inhibition (Canis familiaris [1]): 68%
CC(C)NCC(O)COC(=O)c1ccc2ccccc2c1 (configuration not stated),,-2,6.6,6.4,,Recovery time (Canis familiaris [4]): > 60 min; Inhibition (Canis familiaris [7]): 54%
COc1ccc(CCNCC(O)COC(=O)c2ccccc2F)cc1OC (configuration not stated),,2.5,5.7,6.1,,Inhibition (Canis familiaris [8]): 48%; remaining at 18 h [9]: 35%; Recovery time (Canis familiaris [10]): > 60 min
CC(C)(C)NCC(O)COC(=O)c1ccccc1 (configuration not stated),7.3,-8,7.7,6.8,20,remaining at 18 h [9]: 99%; Recovery time (Canis familiaris [11]): > 60 min; half-life [13]: 5.3 min; Inhibition (Canis familiaris [14]): 65%
CC(C)NCC(O)COC(=O)c1ccccc1Cl (configuration not stated),28,,,,,remaining at 18 h [9]: 92%; half-life [15]: 12 min; half-life [13]: 1.7 min
CC(C)(C)NCC(O)COC(=O)c1ccc(C=O)cc1 (configuration not stated),,,6.3,6.2,,Selectivity [16]: 1; half-life [17]: 14 min; half-life [18]: 1 min
CC(C)(CNC(=O)Cc1ccccc1)NCC(O)COC(=O)c1ccccc1F (configuration not stated),6,-5,8.1,7.4,25,Inhibition (Canis familiaris [19]): 68%; Recovery time (Canis familiaris [20]): 19 min
CCOC(=O)NCC(C)(C)NCC(O)COC(=O)c1ccccc1F (configuration not stated),8,1,7,7.1,1,Recovery time (Canis familiaris [21]): 8 min; Inhibition (Canis familiaris [22]): 49%
CC(C)(C)NCC(O)COC(=O)c1ccccc1O (configuration not stated),41,-9,8,7.1,31,Inhibition (Canis familiaris [23]): 73%; Recovery time (Canis familiaris [24]): > 60 min
CC(=O)NCC(C)(C)NCC(O)COC(=O)c1ccccc1F (configuration not stated),7.5,,,,,Inhibition (Canis familiaris [25]): 61%; Recovery time (Canis familiaris [26]): 35 min
CC(C)(CNC(N)=O)NCC(O)COC(=O)c1ccccc1F (configuration not stated) [FLESTOLOL],15,-2,8.4,8.1,2.5,Inhibition (Canis familiaris [27]): 49%; Recovery time (Canis familiaris [28]): 21 min
